The record followed here is ChEMBL document CHEMBL4837211, “Adamantane derivatives as potential inhibitors of p37 major envelope protein and poxvirus reproduction. Design, synthesis and antiviral activity” (Eur J Med Chem, 2021).

Series [1] deals with p37 (Ectromelia virus K1). In words: Selectivity index, ratio of CC50 for African green monkey Vero cells to IC50 for inhibition of p37 in Ectromelia virus K1 infected in African green monkey Vero cells. As to conditions: read-out: Ratio CC50/IC50. The class given is toxicity.
Series [2] can be described thus: cells. It is filed as cell-based. As to conditions: Ectromelia virus, Vero, 96 h.
A short description of series [3]: cells. It is filed as cell-based. As to conditions: Cowpox virus, Vero, 96 h.
Series [4] concerns p37 (Cowpox virus Grishak). The series is described as follows: Selectivity index, ratio of CC50 for African green monkey Vero cells to IC50 for inhibition of p37 in Cowpox virus Grishak infected in African green monkey Vero cells. As to conditions: read-out: Ratio CC50/IC50. The class given is toxicity.
The subject of series [5] is Vero. The series is described as follows: (§1) Cytotoxicity against African green monkey Vero cells assessed as reduction in cell viability by neutral red dye based colorimetric analysis. To be noted: chlorocebus sabaeus, vero. The method, boiled down:
(§2)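 Vero monolayers are grown in DMEM with 5% FBS, gentamicin and amphotericin B, and assayed in the same medium with 2% serum. Each compound is tested as 8 three-fold dilutions, starting at 1, 10 or 100 µg/ml, added before 1000 pfu/well virus. After 4 days, neutral red is added for 1.5 h, cells are washed and lysed, and OD is read. CC50 and IC50 are derived from OD values.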

Series [6] has as its system p37 (Vaccinia virus Copenhagen). In words: Selectivity index, ratio of CC50 for African green monkey Vero cells to IC50 for inhibition of p37 in Vaccinia virus Copenhagen infected in African green monkey Vero cells. It is filed as toxicity. As to conditions: read-out: Ratio CC50/IC50.
The nature of series [7]: as §1. To be noted: chlorocebus sabaeus, Vero cells. The method, boiled down:
as §2

By IC50 is commonly meant the concentration that gives 50% inhibition. What is called CC50 is the concentration giving 50% cytotoxicity.

For the compound `CC12CC3CC(C1)CC(NC(=O)c1ccc(C(F)(F)F)cc1)(C3)C2`, the selectivity ratio was more than 72 in series [1], more than 19 in series [4] and more than 33 in series [6]. Also, the IC50 was found to be 4.1 µM in series [2] and 15.6 µM in series [3]. In series [5], the CC50 was more than 296 µM.
For the compound `O=C(NCC12CC3CC(CC(C3)C1)C2)c1ccc(Br)cc1`, the selectivity ratio in series [1] is 136; in series [6] it was 28. Further, it took 1.75 µM to reach half-maximal inhibition in series [2] (IC50). Moreover, in series [5], the CC50 amounted to 238 µM.
Regarding `CN(C(=O)c1ccc(C(F)(F)F)cc1)C12CC3CC(CC(C3)C1)C2`, the figures for the selectivity ratio in series [1], in series [4] and in series [6] were more than 48, more than 9 and more than 61, respectively. Besides, the results for the IC50 in series [2] and in series [3] were 6.17 µM and 32.9 µM, respectively. In addition, in series [5], the CC50 was more than 296 µM.
Take `O=C(NCC12CC3CC(CC(C3)C1)C2)c1ccc(C(F)(F)F)cc1`: the IC50 in series [3] amounted to 1.24 µM. The selectivity ratio in series [4] is more than 239; in series [6], more than 1100. Also, the CC50 in series [5] is more than 296 µM.
`CC12CC3CC(C)(C1)CC(NC(=O)c1ccc(C(F)(F)F)cc1)(C3)C2`: the CC50 in series [5] amounted to 20.5 µM.
Regarding `CCC12CC3CC(C1)CC(NNC(=O)c1ccc(C(F)(F)F)cc1)(C3)C2`, in series [7], the half-maximal cytotoxic concentration (CC50) was determined as 2.5 µM. For the same compound, in series [6], the selectivity ratio is 1.5.
Take `O=C(NC1C2CC3CC(C2)CC1C3)c1ccc(C(F)(F)F)cc1` (stereo not drawn): the selectivity ratio in series [1] was more than 543; in series [4], more than 321; in series [6], more than 1430. Moreover, the figures for the IC50 in series [2] and in series [3] were 0.569 µM and 0.96 µM, respectively. Besides, the CC50 in series [5] was more than 309 µM.
Regarding `O=C(NC12CC3CC(CC(C3)C1)C2)c1ccc(C(F)(F)F)cc1`, the selectivity ratio in series [1] was more than 628; in series [4], more than 333; in series [6], more than 2320. Besides, the IC50 in series [2] stood at 0.492 µM; in series [3], 0.928 µM. In addition, the CC50 in series [5] is more than 309 µM.
As to `C/C(=N\NC(=O)c1ccc(C(F)(F)F)cc1)C12CC3CC(CC(C3)C1)C2`, the selectivity ratio in series [1] was more than 25; in series [4], more than 23; in series [6], more than 26. Further, the results for the IC50 in series [2] and in series [3] were 10.9 µM and 11.9 µM, respectively. Moreover, the CC50 in series [5] was more than 274 µM.
Consider `O=C(NNC12CC3CC(CC(C3)C1)C2)c1ccc(C(F)(F)F)cc1`, for which the CC50 in series [7] is 2.8 µM.
With `CCC12CC3CC(C1)CC(C(=O)NNC(=O)c1ccc(C(F)(F)F)cc1)(C3)C2`, in series [7], the CC50 stood at 47 µM. Moreover, the selectivity ratio in series [6] came to 3.75.
For `O=C(NNC1C2CC3CC1CC(Cl)(C3)C2)c1ccc(C(F)(F)F)cc1` (stereo not drawn), the results for the selectivity ratio in series [1], in series [4] and in series [6] were 27.5, 20.7 and 61, respectively. Besides, the IC50 in series [2] was 7.8 µM; in series [3], 10.4 µM. The CC50 in series [7] was approximately 215 µM.
Turning to `O=C(NNC(=O)c1ccc(C(F)(F)F)cc1)NC12CC3CC(CC(C3)C1)C2`, in series [5], the CC50 amounted to 94.3 µM. In addition, the selectivity ratio in series [6] stood at 2.6.
As for `O=C(NN1C(=O)[C@@H]2[C@@H]3C=C[C@@H]([C@H]4C[C@@H]34)[C@@H]2C1=O)c1ccc(C(F)(F)F)cc1` [TECOVIRIMAT], the selectivity ratio in series [1] was more than 33000; in series [4], more than 50000; in series [6] it was more than 100000. In addition, the IC50 in series [2] came out at 0.00806 µM; in series [3] it was 0.00532 µM. Besides, the CC50 in series [5] is more than 266 µM.
On to `CC(NNC(=O)c1ccc(C(F)(F)F)cc1)C12CC3CC(CC(C3)C1)C2` (racemic), for which the CC50 in series [7] came out at 14 µM. Moreover, the selectivity ratio in series [6] is 27.
Turning to `O=C(NN=C1C2CC3CC(C2)CC1C3)c1ccc(C(F)(F)F)cc1`, in series [7], the CC50 was more than 297 µM. For the same compound, the selectivity ratio in series [6] was more than 1.5.
With `CC12CC3CC(C)(C1)CC(C(=O)NNC(=O)c1ccc(C(F)(F)F)cc1)(C3)C2`, the CC50 in series [7] is more than 254 µM. The selectivity ratio in series [6] was more than 8.2.
In the case of `O=C(NNC(=O)C12CC3CC(CC(C3)C1)C2)c1ccc(C(F)(F)F)cc1`, the results for the selectivity ratio in series [1], in series [4] and in series [6] were more than 273, more than 57 and more than 255, respectively. Moreover, the IC50 in series [2] turned out to be 1 µM; in series [3], 4.77 µM. Further, in series [7], the CC50 was more than 273 µM.
Consider `CCC12CC3CC(C1)CC(NC(=O)c1ccc(C(F)(F)F)cc1)(C3)C2`, for which the selectivity ratio in series [1] was more than 25; in series [4] it was more than 25; in series [6], more than 68. Further, the IC50 in series [2] and in series [3] was 11.1 µM throughout. In addition, in series [5], the CC50 is more than 280 µM.
With `O=C(NC1C2CC3CC(C2)CC1C3)c1ccc(Br)cc1` (stereo not drawn), the selectivity ratio in series [1] was more than 61; in series [4], more than 26.5; in series [6] it was more than 98. The IC50 in series [2] came to 4.9 µM; in series [3], 11.3 µM. For the same compound, the CC50 in series [5] is more than 299 µM.
For `O=C(NNC1C2CC3CC(C2)CC1C3)c1ccc(C(F)(F)F)cc1` (stereo not drawn), the results for the selectivity ratio in series [1], in series [4] and in series [6] were more than 118, more than 72 and more than 103, respectively. In addition, the figures for the IC50 in series [2] and in series [3] were 2.5 µM and 4.06 µM, respectively. Also, the CC50 in series [7] was more than 296 µM.
